According to ChEMBL document CHEMBL3259602, “Thiaflavan scavenges radicals and inhibits DNA oxidation: a story from the ferrocene modification” (Eur J Med Chem, 2014):
Active and inactive are the calls of the source. The rule behind the calls is not given here.

Experiments:
[1] = Antioxidant activity assessed as ABTS radical scavenging activity after 16 hrs by spectrophotometric analysis; type: functional
Outline: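 Radical cation pre-formed over 16 h, then diluted in ethanol to about 0.70 absorbance at 734 nm. Compound in DMSO (0.1 mL) was added to 1.9 mL of radical solution at 7.5 μM final. Absorbance decay was recorded at 25 °C. The rate constant k was derived from the initial rate (t = 0).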

[2] = system: Radical scavenging activity; assay: Antioxidant activity assessed as DPPH radical scavenging activity by spectrophotometric analysis; type: functional
Outline: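 DPPH in ethanol (about 1.00 absorbance at 517 nm). Compound in DMSO (0.1 mL) was added to 1.9 mL of radical solution at 37.5 or 75.0 μM final, depending on compound. Absorbance decay was followed at 25 °C. The rate constant k was calculated from the initial reaction rate at t = 0.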

[3] = Antioxidant activity assessed as galvinoxyl radical scavenging activity by spectrophotometric analysis; type: functional
Outline: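 Galvinoxyl in ethanol, absorbance about 1.00 at 428 nm. Compound in DMSO (0.1 mL) was added to 1.9 mL of radical solution at 7.5 or 75.0 μM final, depending on compound. Absorbance decay was recorded at 25 °C. The rate constant k was derived from the initial rate at t = 0.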

[4] = Antioxidant activity assessed as inhibition of AAPH-induced oxidation of DNA by spectrophotometric analysis; type: functional
Outline: (§1)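 DNA sodium salt (2.0 mg/mL) with 40 mM AAPH in phosphate buffer (8.1 mM Na2HPO4, 1.9 mM NaH2PO4, 10.0 mM EDTA), with various compound concentrations in DMSO; DMSO-only blank. Samples were heated at 37 °C. TBARS was read at 535 nm. The inhibition period was taken at the crossing of tangents, then plotted against concentration.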

[5] = Antioxidant activity assessed as inhibition of AAPH-induced oxidation of DNA at 100 uM by spectrophotometric analysis; type: functional
Outline: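 Oxidation of 2.0 mg/mL DNA by 40 mM AAPH in phosphate/EDTA buffer at 37 °C, with compound at 100 μM (DMSO vehicle; DMSO-only control). TBARS was monitored at 535 nm (ε 1.56 × 10^5 M⁻¹ cm⁻¹), and its formation rate d[TBARS]/dt was expressed in nM min⁻¹.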

[6] = Antioxidant activity assessed as inhibition of AAPH-induced oxidation of DNA measured as TBARS formation by spectrophotometric analysis; type: functional; outline: as §1
[7] = Antioxidant activity assessed as inhibition of AAPH-induced oxidation of DNA at 100 uM by spectrophotometric analysis
[8] = Antioxidant activity assessed as inhibition of AAPH-induced oxidation of DNA at 200 uM by spectrophotometric analysis; type: functional

SMILES	K [1]	K [2]	K [3]	Activity [4]	Activity [5]	Activity [6]	Activity [7]	Activity [8]
Oc1ccc2c(c1)OC(c1ccc(O)c(O)c1)CS2 (stereo unspecified)	16.7 ×10³ /M/s	1.61 ×10³ /M/s	0.57 ×10³ /M/s	Active				
COc1ccc2c(c1)SCC(c1ccc(O)c(O)c1)O2 (stereo unspecified)	390 ×10³ /M/s	2.2 ×10³ /M/s	2.54 ×10³ /M/s	Active				
Cc1c(C)c2c(c(C)c1O)CCC(C)(C(=O)O)O2 (stereo unspecified)	29.2 ×10³ /M/s	0.353 ×10³ /M/s	1.7 ×10³ /M/s					
Oc1ccc(C2CSc3ccc(O)cc3O2)cc1 (stereo unspecified)	10.8 ×10³ /M/s	0.069 ×10³ /M/s	0.034 ×10³ /M/s		Active	4.1 nM/min	Active	
Oc1ccc2c(c1)SC=C(c1ccccc1)O2	4.89 ×10³ /M/s	0.0071 ×10³ /M/s				5.2 nM/min		Active
Oc1ccccc1O	2.58 ×10³ /M/s	1.3 ×10³ /M/s	1.78 ×10³ /M/s					
COc1ccc2c(c1)SC=C(c1ccc(O)cc1)O2	8.14 ×10³ /M/s	0.031 ×10³ /M/s				5.8 nM/min		Active
Oc1ccc(C2CSc3cc(O)ccc3O2)cc1 (stereo unspecified)	8.92 ×10³ /M/s	0.043 ×10³ /M/s	0.025 ×10³ /M/s	Active				
COc1ccc2c(c1)SCC(c1ccc(O)cc1)O2 (stereo unspecified)	0.202 ×10³ /M/s					4.2 nM/min		Active
Oc1ccc2c(c1)SCC(c1ccc(O)c(O)c1)O2 (stereo unspecified)	11.7 ×10³ /M/s	1.18 ×10³ /M/s	0.52 ×10³ /M/s	Active				
COc1ccc2c(c1)OC(c1ccc(O)cc1)CS2 (stereo unspecified)	0.168 ×10³ /M/s			Active				
